ChEMBL document CHEMBL4610039, “Design, synthesis and apoptosis-related antiproliferative activities of chelidonine derivatives” (Bioorg Med Chem Lett, 2020)
The source made the active and inactive calls. The calls are words filed in the database; no cut-off is given here.

Experiments:
K562 [1] = experiment: Induction of mitochondrial membrane potential loss in human K562 cells assessed as cell population with intact mitochondrial membrane potential at 0.55 uM after 48 hrs by JC1 staining-based flow cytometry analysis (reference value: 92.94%); type: functional
K562 [2] = experiment: Induction of apoptosis in human K562 cells assessed as viable cells at 1.10 uM after 48 hrs by annexin V-FITC/propidium iodide staining based flow cytometry (reference value: 96.26%); type: functional; settings: K562, 48 h, read-out: Activity
K562 [3] = experiment: Induction of cell cycle arrest in human K562 cells assessed as accumulation at G2/M phase at 1.10 uM after 72 hrs by propidium iodide staining based flow cytometry (reference value: 8.19%); type: functional
Procedure, shortened: (§1)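 For cell cycle, K562 cells were treated 72 h at 0, 0.55, 1.10 or 2.20 μM, with a solvent control. Cells were stained with PI and G1, S and G2/M fractions determined by flow cytometry.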

L02 = experiment: Antiproliferative activity against human L02 cells assessed as reduction in cell growth after 72 hrs by MTT assay; type: functional, cell-based; settings: L02, 72 h
Procedure, shortened: (§2)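 Human HepG2, MCF-7, HCT-116 and K562 tumour cells plus normal L-02 hepatocytes and PBMCs were exposed to compounds for 72 h and growth was read by MTT. 5-Fu served as positive control. IC50 is the concentration inhibiting 50% of cell growth, given as mean ± standard deviation of three independent experiments.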

K562 [4] = experiment: Induction of mitochondrial membrane potential loss in human K562 cells after 48 hrs by JC1 staining-based flow cytometry analysis; type: functional, cell-based
K562 [5] = experiment: Induction of apoptosis in human K562 cells assessed as necrotic cells at 0.55 uM after 48 hrs by annexin V-FITC/propidium iodide staining based flow cytometry (reference value: 0.78%); type: functional
K562 [6] = experiment: Antiproliferative activity against human K562 cells assessed as reduction in cell growth after 72 hrs by MTT assay; type: functional, cell-based; settings: K562, 72 h; procedure, shortened: as §2
K562 [7] = experiment: Induction of apoptosis in human K562 cells by annexin V-FITC/propidium iodide staining based flow cytometry; type: functional, cell-based
K562 [8] = experiment: Induction of apoptosis in human K562 cells assessed as increase in Bad protein expression after 24 hrs by chemiluminescence based protein array analysis; type: functional, cell-based
Procedure, shortened: (§3)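 K562 cells were treated for 24 h, then proteins were extracted and run on a human apoptosis protein array. Chemiluminescent signals were detected with a digital imaging system.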

K562 [9] = experiment: Induction of apoptosis in human K562 cells assessed as late apoptotic cells at 1.10 uM after 48 hrs by annexin V-FITC/propidium iodide staining based flow cytometry (reference value: 0.73%); type: functional
K562 [10] = experiment: Induction of cell cycle arrest in human K562 cells assessed as accumulation at G1 phase at 2.20 uM after 72 hrs by propidium iodide staining based flow cytometry (reference value: 56.13%); type: functional; procedure, shortened: as §1
K562 [11] = experiment: Induction of apoptosis in human K562 cells assessed as late apoptotic cells at 2.20 uM after 48 hrs by annexin V-FITC/propidium iodide staining based flow cytometry (reference value: 0.73%); type: functional
K562 [12] = experiment: Induction of cell cycle arrest in human K562 cells assessed as accumulation at S phase at 0.55 uM after 72 hrs by propidium iodide staining based flow cytometry (reference value: 35.68%); type: functional; procedure, shortened: as §1
K562 [13] = experiment: Induction of apoptosis in human K562 cells assessed as late apoptotic cells at 0.55 uM after 48 hrs by annexin V-FITC/propidium iodide staining based flow cytometry (reference value: 0.73%); type: functional
K562 [14] = experiment: Induction of cell cycle arrest in human K562 cells assessed as accumulation at G1 phase at 0.55 uM after 72 hrs by propidium iodide staining based flow cytometry (reference value: 56.13%); type: functional; procedure, shortened: as §1
PBMC = experiment: Cytotoxicity against human PBMC assessed as reduction in cell growth after 72 hrs by MTT assay; type: cell-based; procedure, shortened: as §2
MCF7 = experiment: Antiproliferative activity against human MCF7 cells assessed as reduction in cell growth after 72 hrs by MTT assay; type: functional, cell-based; settings: MCF7, 72 h; procedure, shortened: as §2
K562 [15] = experiment: Induction of apoptosis in human K562 cells assessed as reduction in clusterin protein expression after 24 hrs by chemiluminescence based protein array analysis; type: functional, cell-based; procedure, shortened: as §3
K562 [16] = experiment: Induction of apoptosis in human K562 cells assessed as early apoptotic cells at 2.20 uM after 48 hrs by annexin V-FITC/propidium iodide staining based flow cytometry (reference value: 2.23%); type: functional
K562 [17] = experiment: Induction of morphological changes in human K562 cells assessed as chromatin aggregation at 0.55 to 2.20 uM after 48 hrs by Hoechst 33258 staining based fluorescence microscopic analysis; type: functional, cell-based
Procedure, shortened: (§4)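 After 48 h exposure at 0, 0.55, 1.10 or 2.20 μM, K562 cells were stained with Hoechst 33258. Nuclear morphology, including chromatin aggregation and nuclear rupture, was examined by fluorescence microscopy.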

K562 [18] = experiment: Induction of apoptosis in human K562 cells assessed as reduction in bcl-xl protein expression after 24 hrs by chemiluminescence based protein array analysis; type: functional, cell-based; procedure, shortened: as §3
K562 [19] = experiment: Induction of cell cycle arrest in human K562 cells assessed as accumulation at S phase at 1.10 uM after 72 hrs by propidium iodide staining based flow cytometry (reference value: 35.68%); type: functional; procedure, shortened: as §1
K562 [20] = experiment: Induction of apoptosis in human K562 cells assessed as reduction in claspin level after 24 hrs by chemiluminescence based protein array analysis; type: functional, cell-based; procedure, shortened: as §3
K562 [21] = experiment: Induction of apoptosis in human K562 cells assessed as early apoptotic cells at 0.55 uM after 48 hrs by annexin V-FITC/propidium iodide staining based flow cytometry (reference value: 2.23%); type: functional
K562 [22] = experiment: Induction of mitochondrial membrane potential loss in human K562 cells assessed as cell population with intact mitochondrial membrane potential at 1.10 uM after 48 hrs by JC1 staining-based flow cytometry analysis (reference value: 92.94%); type: functional
HCT-116 = experiment: Antiproliferative activity against human HCT116 cells assessed as reduction in cell growth after 72 hrs by MTT assay; type: functional, cell-based; settings: HCT-116, 72 h; procedure, shortened: as §2
K562 [23] = experiment: Induction of apoptosis in human K562 cells assessed as necrotic cells at 2.20 uM after 48 hrs by annexin V-FITC/propidium iodide staining based flow cytometry (reference value: 0.78%); type: functional
K562 [24] = experiment: Induction of cell cycle arrest in human K562 cells assessed as accumulation at S phase at 2.20 uM after 72 hrs by propidium iodide staining based flow cytometry (reference value: 35.68%); type: functional; procedure, shortened: as §1
[25] = Drug metabolism assessed as nitric oxide release after 210 mins; type: physicochemical; settings: 3.5 h
Procedure, shortened: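 NO released from the NO-donating derivatives was measured over time up to 210 min by Griess assay.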

K562 [26] = experiment: Induction of cell cycle arrest in human K562 cells assessed as accumulation at S phase after 72 hrs by propidium iodide staining based flow cytometry; type: functional; procedure, shortened: as §1
K562 [27] = experiment: Induction of cell cycle arrest in human K562 cells assessed as accumulation at G1 phase at 1.10 uM after 72 hrs by propidium iodide staining based flow cytometry (reference value: 56.13%); type: functional; procedure, shortened: as §1
K562 [28] = experiment: Induction of cell cycle arrest in human K562 cells assessed as accumulation at G2/M phase at 0.55 uM after 72 hrs by propidium iodide staining based flow cytometry (reference value: 8.19%); type: functional; procedure, shortened: as §1
K562 [29] = experiment: Induction of morphological changes in human K562 cells assessed as nuclear rupture at 0.55 to 2.20 uM after 48 hrs by Hoechst 33258 staining based fluorescence microscopic analysis; type: functional, cell-based; procedure, shortened: as §4

Compound: CN1Cc2c(ccc3c2OCO3)[C@H]2[C@@H](OC(=O)CCCC(=O)OCC#CCOc3no[n+]([O-])c3S(=O)(=O)c3ccccc3)Cc3cc4c(cc3[C@H]21)OCO4
- Activity (K562 [1]): 80.71%
- viability at 1.1 µM (K562 [2]): 80.5%
- Activity (K562 [3]): 6.69%
- IC50 (L02): 6.04 µM
- Activity (K562 [4]): Dose-dependent effect
- Activity (K562 [5]): 1.69%
- IC50 (K562 [6]): 1.12 µM
- Activity (K562 [7]): Dose-dependent effect
- Activity (K562 [8]): Active
- Activity (K562 [9]): 2.39%
- Activity (K562 [10]): 32.41%
- Activity (K562 [11]): 28.97%
- Activity (K562 [12]): 41.89%
- Activity (K562 [13]): 3.47%
- Activity (K562 [14]): 47.82%
- IC50 (PBMC): > 40 µM
- IC50 (MCF7): 6.9 µM
- Activity (K562 [15]): Active
- Activity (K562 [16]): 24.84%
- Activity (K562 [17]): Active
- Activity (K562 [18]): Active
- Activity (K562 [19]): 52.04%
- Activity (K562 [20]): Active
- Activity (K562 [21]): 6.49%
- Activity (K562 [22]): 71.34%
- IC50 (HCT-116): 4.36 µM
- Activity (K562 [23]): 1.16%
- Activity (K562 [24]): 59.72%
- Drug metabolism [25]: 30 µM
- Activity (K562 [26]): Dose-dependent effect
- Activity (K562 [27]): 41.27%
- Activity (K562 [28]): 10.28%
- Activity (K562 [29]): Active
